Measured values: ChEMBL document CHEMBL5303300, “EUbOPEN Chemogenomics Library - Multiplex” (2023)
Several values for one entry are separate records, joined by “and”; a condition that tells them apart may be missing. Equal values may be shown once.

System: U2OS
Assay: Multiplex assay against U2OS
Format: toxicity, cell-based
Conditions: human, number of replicates 2
In short: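 Live cells were stained at seeding with Hoechst33342, BioTracker Green Microtubule Cytoskeleton Dye, MitoTracker Red and Annexin V Alexa Fluor 680, then imaged on a CQ1 microscope at 37°C and 5% CO2 after compound addition. CellPathfinder machine-learning gating split cells into Hoechst high-intensity objects or normal cells. Normal cells were split into healthy, pyknosed or fragmented nuclei, and pyknosed cells into mitotic or apoptotic. Tubulin, mitochondrial-mass and membrane-permeability phenotypes are per cents of healthy-nucleus cells.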

[1] = 12 h, 1 µM, compound concentration 1 uM
[2] = 12 h, 10 µM, compound concentration 10 uM
[3] = 24 h, 1 µM, compound concentration 1 uM
[4] = 24 h, 10 µM, compound concentration 10 uM
[5] = 48 h, 1 µM, compound concentration 1 uM
[6] = 48 h, 10 µM, compound concentration 10 uM

Cc1cc(NC(=O)c2cccc(NC(=O)/C=C/CN(C)C)c2)ccc1Nc1nccc(-c2cccnc2)n1
Population Apoptotic (%) [1]: 100% and 77%
Population Healthy Nuclei (%) [1]: 55% and 82%
Population Hoechst High Intensity Objects (%) [1]: 0%
Population Membrane Permeable-Phenotype (%) [1]: 0%
Population Mitochondria Different-Phenotype (%) [1]: 4% and 0%
Population Mitotic Cells (%) [1]: 0% and 22%
Population Normal (%) [1]: 100%
Population Pyknosed Nuclei (%) [1]: 4% and 12%
Population Tubulin-Different-Phenotype (%) [1]: 70% and 87%
Population Apoptotic (%) [2]: 75%
Population Fragmented Nuclei (%) [2]: 9% and 3%
Population Healthy Nuclei (%) [2]: 61% and 65%
Population Hoechst High Intensity Objects (%) [2]: 0%
Population Membrane Permeable-Phenotype (%) [2]: 15% and 21%
Population Mitochondria Different-Phenotype (%) [2]: 23% and 18%
Population Mitotic Cells (%) [2]: 25% and 24%
Population Normal (%) [2]: 100%
Population Pyknosed Nuclei (%) [2]: 28% and 31%
Population Tubulin-Different-Phenotype (%) [2]: 76% and 43%
Population Apoptotic (%) [3]: 33% and 86%
Population Healthy Nuclei (%) [3]: 60% and 83%
Population Hoechst High Intensity Objects (%) [3]: 0%
Population Membrane Permeable-Phenotype (%) [3]: 3% and 1%
Population Mitochondria Different-Phenotype (%) [3]: 3% and 0%
Population Normal (%) [3]: 100%
Population Pyknosed Nuclei (%) [3]: 6% and 9%
Population Tubulin-Different-Phenotype (%) [3]: 66% and 90%
Population Apoptotic (%) [4]: 92% and 85%
Population Fragmented Nuclei (%) [4]: 15% and 10%
Population Healthy Nuclei (%) [4]: 26% and 35%
Population Hoechst High Intensity Objects (%) [4]: 4% and 1%
Population Membrane Permeable-Phenotype (%) [4]: 41% and 23%
Population Mitochondria Different-Phenotype (%) [4]: 41% and 38%
Population Mitotic Cells (%) [4]: 7% and 14%
Population Normal (%) [4]: 95% and 98%
Population Pyknosed Nuclei (%) [4]: 58% and 53%
Population Tubulin-Different-Phenotype (%) [4]: 91% and 61%
Population Apoptotic (%) [5]: 37% and 75%
Population Fragmented Nuclei (%) [5]: 18% and 6%
Population Healthy Nuclei (%) [5]: 69% and 86%
Population Hoechst High Intensity Objects (%) [5]: 0%
Population Membrane Permeable-Phenotype (%) [5]: 4% and 1%
Population Mitochondria Different-Phenotype (%) [5]: 2% and 1%
Population Mitotic Cells (%) [5]: 62% and 24%
Population Normal (%) [5]: 100%
Population Pyknosed Nuclei (%) [5]: 12% and 7%
Population Tubulin-Different-Phenotype (%) [5]: 68% and 91%
Population Apoptotic (%) [6]: 96% and 95%
Population Healthy Nuclei (%) [6]: 11% and 9%
Population Hoechst High Intensity Objects (%) [6]: 10% and 2%
Population Membrane Permeable-Phenotype (%) [6]: 100% and 92%
Population Mitochondria Different-Phenotype (%) [6]: 100% and 53%
Population Mitotic Cells (%) [6]: 3% and 4%
Population Normal (%) [6]: 89% and 97%
Population Pyknosed Nuclei (%) [6]: 67% and 84%
Population Tubulin-Different-Phenotype (%) [6]: 100% and 84%

C[C@H](N)Cn1ccc2cc(F)c(Cl)cc21.O=C(O)/C=C/C(=O)O
Population Apoptotic (%) [1]: 47% and 66%
Population Fragmented Nuclei (%) [1]: 4% and 8%
Population Healthy Nuclei (%) [1]: 87% and 84%
Population Hoechst High Intensity Objects (%) [1]: 0%
Population Membrane Permeable-Phenotype (%) [1]: 0%
Population Mitochondria Different-Phenotype (%) [1]: 0%
Population Mitotic Cells (%) [1]: 52% and 33%
Population Normal (%) [1]: 99% and 100%
Population Pyknosed Nuclei (%) [1]: 8% and 6%
Population Tubulin-Different-Phenotype (%) [1]: 94% and 44%
Population Apoptotic (%) [2]: 40% and 50%
Population Fragmented Nuclei (%) [2]: 5% and 12%
Population Healthy Nuclei (%) [2]: 88% and 75%
Population Hoechst High Intensity Objects (%) [2]: 0%
Population Membrane Permeable-Phenotype (%) [2]: 1% and 8%
Population Mitochondria Different-Phenotype (%) [2]: 1% and 0%
Population Mitotic Cells (%) [2]: 60% and 50%
Population Normal (%) [2]: 99% and 100%
Population Pyknosed Nuclei (%) [2]: 6% and 12%
Population Tubulin-Different-Phenotype (%) [2]: 62% and 37%
Population Apoptotic (%) [3]: 100% and 62%
Population Fragmented Nuclei (%) [3]: 6% and 1%
Population Healthy Nuclei (%) [3]: 91% and 90%
Population Hoechst High Intensity Objects (%) [3]: 0%
Population Membrane Permeable-Phenotype (%) [3]: 0%
Population Mitochondria Different-Phenotype (%) [3]: 0%
Population Normal (%) [3]: 100% and 99%
Population Pyknosed Nuclei (%) [3]: 2% and 7%
Population Tubulin-Different-Phenotype (%) [3]: 54% and 88%
Population Apoptotic (%) [4]: 42% and 80%
Population Fragmented Nuclei (%) [4]: 3% and 9%
Population Healthy Nuclei (%) [4]: 89% and 78%
Population Hoechst High Intensity Objects (%) [4]: 0%
Population Membrane Permeable-Phenotype (%) [4]: 1% and 3%
Population Mitochondria Different-Phenotype (%) [4]: 1% and 0%
Population Mitotic Cells (%) [4]: 57% and 20%
Population Normal (%) [4]: 99% and 100%
Population Pyknosed Nuclei (%) [4]: 6% and 12%
Population Tubulin-Different-Phenotype (%) [4]: 73% and 31%
Population Apoptotic (%) [5]: 54% and 34%
Population Fragmented Nuclei (%) [5]: 5% and 2%
Population Healthy Nuclei (%) [5]: 83% and 90%
Population Hoechst High Intensity Objects (%) [5]: 0%
Population Membrane Permeable-Phenotype (%) [5]: 0% and 1%
Population Mitochondria Different-Phenotype (%) [5]: 0%
Population Mitotic Cells (%) [5]: 45% and 65%
Population Normal (%) [5]: 100%
Population Pyknosed Nuclei (%) [5]: 11% and 7%
Population Tubulin-Different-Phenotype (%) [5]: 69% and 92%
Population Apoptotic (%) [6]: 50% and 52%
Population Fragmented Nuclei (%) [6]: 10% and 5%
Population Healthy Nuclei (%) [6]: 75% and 89%
Population Hoechst High Intensity Objects (%) [6]: 0%
Population Membrane Permeable-Phenotype (%) [6]: 1%
Population Mitochondria Different-Phenotype (%) [6]: 0%
Population Mitotic Cells (%) [6]: 50% and 47%
Population Normal (%) [6]: 100%
Population Pyknosed Nuclei (%) [6]: 13% and 5%
Population Tubulin-Different-Phenotype (%) [6]: 55% and 81%

COc1ccc(NC(=O)c2ccc(-c3ccc(-c4noc(C)n4)cc3C)cc2)cc1OCCN(C)C.Cl
Population Apoptotic (%) [1]: 40% and 45%
Population Healthy Nuclei (%) [1]: 61% and 83%
Population Hoechst High Intensity Objects (%) [1]: 0%
Population Membrane Permeable-Phenotype (%) [1]: 5% and 4%
Population Mitochondria Different-Phenotype (%) [1]: 5% and 13%
Population Mitotic Cells (%) [1]: 60% and 55%
Population Normal (%) [1]: 100%
Population Pyknosed Nuclei (%) [1]: 16% and 11%
Population Tubulin-Different-Phenotype (%) [1]: 36% and 40%
Population Apoptotic (%) [2]: 76% and 60%
Population Fragmented Nuclei (%) [2]: 10% and 23%
Population Healthy Nuclei (%) [2]: 43% and 51%
Population Hoechst High Intensity Objects (%) [2]: 1% and 0%
Population Membrane Permeable-Phenotype (%) [2]: 34% and 30%
Population Mitochondria Different-Phenotype (%) [2]: 67% and 85%
Population Mitotic Cells (%) [2]: 23% and 40%
Population Normal (%) [2]: 98% and 100%
Population Pyknosed Nuclei (%) [2]: 46% and 25%
Population Tubulin-Different-Phenotype (%) [2]: 93% and 100%
Population Apoptotic (%) [3]: 55% and 51%
Population Healthy Nuclei (%) [3]: 55% and 78%
Population Hoechst High Intensity Objects (%) [3]: 2% and 0%
Population Membrane Permeable-Phenotype (%) [3]: 5%
Population Mitochondria Different-Phenotype (%) [3]: 15% and 17%
Population Mitotic Cells (%) [3]: 44% and 48%
Population Normal (%) [3]: 97% and 99%
Population Pyknosed Nuclei (%) [3]: 25% and 15%
Population Tubulin-Different-Phenotype (%) [3]: 35% and 34%
Population Apoptotic (%) [4]: 63% and 86%
Population Fragmented Nuclei (%) [4]: 16% and 6%
Population Healthy Nuclei (%) [4]: 32%
Population Hoechst High Intensity Objects (%) [4]: 0%
Population Membrane Permeable-Phenotype (%) [4]: 58% and 79%
Population Mitochondria Different-Phenotype (%) [4]: 75% and 89%
Population Mitotic Cells (%) [4]: 36% and 13%
Population Normal (%) [4]: 100% and 99%
Population Pyknosed Nuclei (%) [4]: 51% and 61%
Population Tubulin-Different-Phenotype (%) [4]: 100% and 98%
Population Apoptotic (%) [5]: 77% and 72%
Population Fragmented Nuclei (%) [5]: 16% and 7%
Population Healthy Nuclei (%) [5]: 65% and 77%
Population Hoechst High Intensity Objects (%) [5]: 2% and 0%
Population Membrane Permeable-Phenotype (%) [5]: 6%
Population Mitochondria Different-Phenotype (%) [5]: 3% and 12%
Population Mitotic Cells (%) [5]: 22% and 27%
Population Normal (%) [5]: 98% and 100%
Population Pyknosed Nuclei (%) [5]: 18% and 15%
Population Tubulin-Different-Phenotype (%) [5]: 37% and 40%
Population Apoptotic (%) [6]: 95% and 98%
Population Fragmented Nuclei (%) [6]: 21% and 14%
Population Healthy Nuclei (%) [6]: 18% and 6%
Population Hoechst High Intensity Objects (%) [6]: 2% and 1%
Population Membrane Permeable-Phenotype (%) [6]: 85% and 92%
Population Mitochondria Different-Phenotype (%) [6]: 71% and 100%
Population Mitotic Cells (%) [6]: 4% and 1%
Population Normal (%) [6]: 97% and 98%
Population Pyknosed Nuclei (%) [6]: 59% and 79%
Population Tubulin-Different-Phenotype (%) [6]: 100% and 92%

COCCNC1CCC(Nc2cc(-c3csc(NCC4(C#N)CCOCC4)n3)c(Cl)cn2)CC1 (stereo unspecified)
Population Apoptotic (%) [1]: 45% and 87%
Population Fragmented Nuclei (%) [1]: 17% and 9%
Population Healthy Nuclei (%) [1]: 34% and 40%
Population Hoechst High Intensity Objects (%) [1]: 0%
Population Mitochondria Different-Phenotype (%) [1]: 7%
Population Normal (%) [1]: 100% and 99%
Population Pyknosed Nuclei (%) [1]: 48% and 49%
Population Tubulin-Different-Phenotype (%) [1]: 57% and 58%
Population Apoptotic (%) [2]: 83% and 89%
Population Fragmented Nuclei (%) [2]: 10%
Population Hoechst High Intensity Objects (%) [2]: 2% and 1%
Population Mitochondria Different-Phenotype (%) [2]: 40% and 66%
Population Mitotic Cells (%) [2]: 16% and 10%
Population Normal (%) [2]: 97% and 98%
Population Pyknosed Nuclei (%) [2]: 40% and 78%
Population Tubulin-Different-Phenotype (%) [2]: 50%
Population Apoptotic (%) [3]: 59% and 94%
Population Fragmented Nuclei (%) [3]: 13% and 9%
Population Healthy Nuclei (%) [3]: 25% and 26%
Population Hoechst High Intensity Objects (%) [3]: 0% and 3%
Population Membrane Permeable-Phenotype (%) [3]: 0% and 14%
Population Mitochondria Different-Phenotype (%) [3]: 0% and 11%
Population Normal (%) [3]: 100% and 96%
Population Pyknosed Nuclei (%) [3]: 61% and 63%
Population Tubulin-Different-Phenotype (%) [3]: 55%
Population Apoptotic (%) [4]: 91%
Population Fragmented Nuclei (%) [4]: 9% and 6%
Population Hoechst High Intensity Objects (%) [4]: 2% and 3%
Population Membrane Permeable-Phenotype (%) [4]: 0% and 20%
Population Mitochondria Different-Phenotype (%) [4]: 33% and 58%
Population Mitotic Cells (%) [4]: 8%
Population Normal (%) [4]: 97% and 96%
Population Pyknosed Nuclei (%) [4]: 84% and 60%
Population Tubulin-Different-Phenotype (%) [4]: 66% and 52%
Population Apoptotic (%) [5]: 98% and 78%
Population Fragmented Nuclei (%) [5]: 11% and 16%
Population Healthy Nuclei (%) [5]: 7% and 9%
Population Hoechst High Intensity Objects (%) [5]: 5% and 0%
Population Membrane Permeable-Phenotype (%) [5]: 53% and 66%
Population Mitochondria Different-Phenotype (%) [5]: 38% and 66%
Population Normal (%) [5]: 94% and 100%
Population Pyknosed Nuclei (%) [5]: 81% and 74%
Population Tubulin-Different-Phenotype (%) [5]: 69% and 100%
Population Apoptotic (%) [6]: 100% and 94%
Population Fragmented Nuclei (%) [6]: 9% and 5%
Population Healthy Nuclei (%) [6]: 6% and 16%
Population Hoechst High Intensity Objects (%) [6]: 2% and 3%
Population Membrane Permeable-Phenotype (%) [6]: 66% and 40%
Population Mitochondria Different-Phenotype (%) [6]: 66% and 80%
Population Mitotic Cells (%) [6]: 0% and 5%
Population Normal (%) [6]: 97% and 96%
Population Pyknosed Nuclei (%) [6]: 83% and 78%
Population Tubulin-Different-Phenotype (%) [6]: 66% and 72%
